Source: ChEMBL document CHEMBL1122954, “Synthesis and antiallergic activity of some quinolinones and imidazoquinolinones” (1985)

How the values were obtained:
Type in all cases: functional
Rattus norvegicus [1] = assay: Antiallergic activity by rat passive cutaneous anaphylaxis (PCA) assay when administered perorally at dose 100 mg/kg; conditions: route oral
Rattus norvegicus [2] = assay: Antiallergic activity determined by rat passive cutaneous anaphylaxis (PCA) assay when administered intraperitoneally at dose 60 mg/kg; conditions: route intraperitoneal
Rattus norvegicus [3] = assay: Percentage normal weight gain when dosed at 200 mg/kg on day one of the 2-week study in rat
Outline: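 Male Sprague-Dawley rats, fasted 16 h, given a single oral dose in 0.1% Methocel; controls got vehicle. Groups of 8–10, weighed daily at about the same time over 2 weeks. Gain over the first 4 days compared with expected gain from standard growth charts for age and strain. Mean % of normal weight gain ± standard error.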

## CCOC(=O)c1cnc2c(NC=O)cccc2c1O
Rattus norvegicus [1]
  Activity: 76
Rattus norvegicus [2]
  Activity: 67
Rattus norvegicus [3]
  Normal weight gain: -26%

## CCOC(=O)c1cn2c(C)nc3cccc(c1=O)c32
Rattus norvegicus [1]
  Activity: 83
Rattus norvegicus [2]
  Activity: 95
Rattus norvegicus [3]
  Normal weight gain: -49%

## CCOC(=O)c1cn2cnc3cc(C)cc(c1=O)c32
Rattus norvegicus [1]
  Activity: 70
Rattus norvegicus [2]
  Activity: 3

## O=CNc1cccc2c(O)cc(C(=O)O)nc12
Rattus norvegicus [1]
  Activity: 16
Rattus norvegicus [2]
  Activity: 91

## CCOC(=O)c1cnc2c(N)cccc2c1O
Rattus norvegicus [2]
  Activity: 19
Rattus norvegicus [3]
  Normal weight gain: 86%

## COC(=O)c1cc(=O)c2cccc3ncn1c32
Rattus norvegicus [1]
  Activity: 1
Rattus norvegicus [2]
  Activity: 16
Rattus norvegicus [3]
  Normal weight gain: 68%

## COC(=O)c1cc(O)c2cccc(N)c2n1
Rattus norvegicus [1]
  Activity: 3
Rattus norvegicus [2]
  Activity: 10
Rattus norvegicus [3]
  Normal weight gain: 100%

## CCOC(=O)c1cnc2c(N)cc(C)cc2c1O
Rattus norvegicus [2]
  Activity: -2

## CCOC(=O)c1cnc2c([N+](=O)[O-])cccc2c1O
Rattus norvegicus [1]
  Activity: -2
Rattus norvegicus [2]
  Activity: 13
Rattus norvegicus [3]
  Normal weight gain: 106%

## COC(=O)c1cc(O)c2cccc([N+](=O)[O-])c2n1
Rattus norvegicus [1]
  Activity: 8
Rattus norvegicus [2]
  Activity: 66
Rattus norvegicus [3]
  Normal weight gain: 104%

## CCO/C(C)=N/c1cccc2c(O)cc(C(=O)OC)nc12
Rattus norvegicus [2]
  Activity: 24

## O=CNc1cccc2c(O)c(C(=O)O)cnc12
Rattus norvegicus [1]
  Activity: 0
Rattus norvegicus [2]
  Activity: 62

## O=C([O-])c1cc(=O)c2c(OCC(O)COc3cccc4oc(C(=O)[O-])cc(=O)c34)cccc2o1.[Na+].[Na+] [CROMOLYN SODIUM]
Rattus norvegicus [1]
  Activity: 2
Rattus norvegicus [2]
  Activity: 100

## CCOC(=O)c1cn2cnc3cccc(c1=O)c32
Rattus norvegicus [1]
  Activity: 70
Rattus norvegicus [2]
  Activity: 100
Rattus norvegicus [3]
  Normal weight gain: -6%
